pIC50: −log10 of the molar value.
Experiments:
[1] = target: BMP-2-inducible protein kinase (Homo sapiens) (UniProt Q9NSY1); test: Binding affinity to BIKE assessed as change in thermal denaturation at 10 uM by thermal stability shift assay
Summary of the method: (§1)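 Each compound was screened across a kinase panel by thermal stability shift assay. The read-out was the shift in protein melting temperature (ΔTm, in °C) relative to the unliganded kinase. A ΔTm of 4.0 °C served as the hit cutoff.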

[2] = target: Serine/threonine-protein kinase PLK1 (Homo sapiens) (UniProt P53350); test: Binding affinity to PLK1 assessed as change in thermal denaturation at 10 uM by thermal stability shift assay; summary of the method: as §1
[3] = target: T1, Cyclin-G-associated kinase (Homo sapiens) (UniProt O14976); test: Binding affinity to GAK assessed as change in thermal denaturation at 10 uM by thermal stability shift assay; summary of the method: as §1
T1 sequence (whole entry): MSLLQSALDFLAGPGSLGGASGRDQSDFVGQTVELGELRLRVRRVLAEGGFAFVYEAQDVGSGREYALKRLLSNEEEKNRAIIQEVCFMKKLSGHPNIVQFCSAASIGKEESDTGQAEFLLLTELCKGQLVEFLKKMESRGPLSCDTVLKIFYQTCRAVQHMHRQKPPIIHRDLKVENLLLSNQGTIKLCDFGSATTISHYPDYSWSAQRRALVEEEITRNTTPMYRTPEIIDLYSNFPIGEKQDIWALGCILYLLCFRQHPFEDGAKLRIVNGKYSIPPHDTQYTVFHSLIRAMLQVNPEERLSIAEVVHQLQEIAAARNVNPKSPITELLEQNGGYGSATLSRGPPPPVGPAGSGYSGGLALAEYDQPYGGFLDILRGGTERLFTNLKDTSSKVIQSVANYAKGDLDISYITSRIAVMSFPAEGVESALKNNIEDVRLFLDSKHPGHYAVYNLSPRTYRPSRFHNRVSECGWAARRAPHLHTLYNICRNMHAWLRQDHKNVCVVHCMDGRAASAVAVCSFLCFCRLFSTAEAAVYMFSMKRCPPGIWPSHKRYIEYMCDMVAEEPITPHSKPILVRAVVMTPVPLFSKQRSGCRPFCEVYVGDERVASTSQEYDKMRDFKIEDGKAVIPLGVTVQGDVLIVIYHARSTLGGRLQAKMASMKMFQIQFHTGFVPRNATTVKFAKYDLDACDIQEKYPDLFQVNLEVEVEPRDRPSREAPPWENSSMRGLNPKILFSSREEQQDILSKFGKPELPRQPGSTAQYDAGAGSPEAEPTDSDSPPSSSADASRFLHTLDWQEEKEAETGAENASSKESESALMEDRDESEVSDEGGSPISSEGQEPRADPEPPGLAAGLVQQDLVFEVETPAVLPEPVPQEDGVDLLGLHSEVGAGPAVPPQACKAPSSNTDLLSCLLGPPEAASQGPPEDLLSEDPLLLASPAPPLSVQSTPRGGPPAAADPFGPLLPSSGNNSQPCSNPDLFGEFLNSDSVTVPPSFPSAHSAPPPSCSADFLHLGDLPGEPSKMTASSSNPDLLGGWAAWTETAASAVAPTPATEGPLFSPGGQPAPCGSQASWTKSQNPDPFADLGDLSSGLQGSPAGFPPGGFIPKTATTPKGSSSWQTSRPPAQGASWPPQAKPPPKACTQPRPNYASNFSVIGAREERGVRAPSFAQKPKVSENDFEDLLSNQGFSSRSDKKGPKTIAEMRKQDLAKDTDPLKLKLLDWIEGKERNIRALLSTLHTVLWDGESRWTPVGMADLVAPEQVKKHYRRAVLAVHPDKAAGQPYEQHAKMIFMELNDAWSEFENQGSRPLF

[4] = target: Tyrosine-protein kinase Fes/Fps (Homo sapiens) (UniProt P07332); test: Binding affinity to FES assessed as change in thermal denaturation at 10 uM by thermal stability shift assay; summary of the method: as §1
[5] = target: T2, Myosin light chain kinase family member 4 (Homo sapiens) (UniProt Q86YV6); test: Binding affinity to SGK085 assessed as change in thermal denaturation at 10 uM by thermal stability shift assay; summary of the method: as §1
T2 sequence (whole entry): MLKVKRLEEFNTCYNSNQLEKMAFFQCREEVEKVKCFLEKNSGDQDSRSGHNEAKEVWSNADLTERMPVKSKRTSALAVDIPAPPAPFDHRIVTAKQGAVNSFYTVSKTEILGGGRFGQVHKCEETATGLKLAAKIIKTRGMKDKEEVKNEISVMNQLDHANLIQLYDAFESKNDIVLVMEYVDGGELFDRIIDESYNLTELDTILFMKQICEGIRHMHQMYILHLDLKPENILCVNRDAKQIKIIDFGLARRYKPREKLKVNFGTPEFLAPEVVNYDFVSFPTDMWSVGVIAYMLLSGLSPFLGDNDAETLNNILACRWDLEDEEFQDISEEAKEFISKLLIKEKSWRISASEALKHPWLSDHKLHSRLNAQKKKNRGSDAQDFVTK

[6] = target: T3, cAMP-dependent protein kinase catalytic subunit PRKX (Homo sapiens) (UniProt P51817); test: Binding affinity to PRKX assessed as change in thermal denaturation at 10 uM by thermal stability shift assay; summary of the method: as §1
T3 sequence (whole entry): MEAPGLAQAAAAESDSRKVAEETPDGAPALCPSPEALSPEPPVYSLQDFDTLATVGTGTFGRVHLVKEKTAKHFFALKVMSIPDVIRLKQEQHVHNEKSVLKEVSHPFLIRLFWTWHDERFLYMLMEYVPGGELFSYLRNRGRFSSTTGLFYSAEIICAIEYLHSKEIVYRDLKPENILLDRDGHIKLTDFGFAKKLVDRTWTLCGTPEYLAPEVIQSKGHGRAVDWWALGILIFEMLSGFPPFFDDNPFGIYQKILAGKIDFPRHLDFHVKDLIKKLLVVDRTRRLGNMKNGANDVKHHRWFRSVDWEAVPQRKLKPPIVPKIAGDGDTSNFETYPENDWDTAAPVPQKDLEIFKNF

[7] = target: Death-associated protein kinase 3 (Homo sapiens) (UniProt O43293); test: Binding affinity to N-terminus His6-tagged DAPK3 expressed in Escherichia coli BL21 (DE3) cells coexpressing pCOEX assessed as change in thermal denaturation at 10 uM by thermal stability shift assay
Summary of the method: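 DAPK3 was expressed in E. coli grown in TB with kanamycin and chloramphenicol at 37 °C, cooled to 25 °C, and induced with 0.5 mM IPTG. Binding was read as thermal-shift ΔTm in °C.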

[8] = target: Proto-oncogene tyrosine-protein kinase receptor Ret (Homo sapiens, UniProt P07949); test: Inhibition of RET using ATP as substrate
[9] = target: Serine/threonine-protein kinase pim-1 (Homo sapiens, UniProt P11309); test: Inhibition of PIM1 using ATP as substrate
[10] = target: Serine/threonine-protein kinase pim-2 (Homo sapiens, UniProt Q9P1W9); test: Inhibition of PIM2 using ATP as substrate
[11] = target: Serine/threonine-protein kinase pim-3 (Homo sapiens, UniProt Q86V86); test: Inhibition of PIM3 using ATP as substrate

Serine/threonine-protein kinase PLK1 (Homo sapiens), sequence (P53350 whole entry): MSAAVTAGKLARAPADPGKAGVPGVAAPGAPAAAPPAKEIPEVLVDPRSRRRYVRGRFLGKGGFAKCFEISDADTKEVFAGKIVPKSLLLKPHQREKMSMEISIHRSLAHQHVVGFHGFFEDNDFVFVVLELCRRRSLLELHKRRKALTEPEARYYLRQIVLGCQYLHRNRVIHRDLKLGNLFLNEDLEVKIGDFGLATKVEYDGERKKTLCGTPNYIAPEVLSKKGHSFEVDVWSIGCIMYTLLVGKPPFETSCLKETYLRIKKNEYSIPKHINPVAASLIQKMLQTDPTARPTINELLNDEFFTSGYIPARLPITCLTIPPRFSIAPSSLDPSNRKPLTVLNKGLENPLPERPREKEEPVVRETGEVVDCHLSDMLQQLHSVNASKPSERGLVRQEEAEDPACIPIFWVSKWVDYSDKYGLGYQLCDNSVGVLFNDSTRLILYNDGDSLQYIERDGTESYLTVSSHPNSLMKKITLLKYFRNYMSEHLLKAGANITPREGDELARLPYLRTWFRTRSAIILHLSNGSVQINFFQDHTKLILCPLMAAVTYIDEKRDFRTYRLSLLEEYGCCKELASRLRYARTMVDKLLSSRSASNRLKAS
Tyrosine-protein kinase Fes/Fps (Homo sapiens), sequence (P07332 whole entry): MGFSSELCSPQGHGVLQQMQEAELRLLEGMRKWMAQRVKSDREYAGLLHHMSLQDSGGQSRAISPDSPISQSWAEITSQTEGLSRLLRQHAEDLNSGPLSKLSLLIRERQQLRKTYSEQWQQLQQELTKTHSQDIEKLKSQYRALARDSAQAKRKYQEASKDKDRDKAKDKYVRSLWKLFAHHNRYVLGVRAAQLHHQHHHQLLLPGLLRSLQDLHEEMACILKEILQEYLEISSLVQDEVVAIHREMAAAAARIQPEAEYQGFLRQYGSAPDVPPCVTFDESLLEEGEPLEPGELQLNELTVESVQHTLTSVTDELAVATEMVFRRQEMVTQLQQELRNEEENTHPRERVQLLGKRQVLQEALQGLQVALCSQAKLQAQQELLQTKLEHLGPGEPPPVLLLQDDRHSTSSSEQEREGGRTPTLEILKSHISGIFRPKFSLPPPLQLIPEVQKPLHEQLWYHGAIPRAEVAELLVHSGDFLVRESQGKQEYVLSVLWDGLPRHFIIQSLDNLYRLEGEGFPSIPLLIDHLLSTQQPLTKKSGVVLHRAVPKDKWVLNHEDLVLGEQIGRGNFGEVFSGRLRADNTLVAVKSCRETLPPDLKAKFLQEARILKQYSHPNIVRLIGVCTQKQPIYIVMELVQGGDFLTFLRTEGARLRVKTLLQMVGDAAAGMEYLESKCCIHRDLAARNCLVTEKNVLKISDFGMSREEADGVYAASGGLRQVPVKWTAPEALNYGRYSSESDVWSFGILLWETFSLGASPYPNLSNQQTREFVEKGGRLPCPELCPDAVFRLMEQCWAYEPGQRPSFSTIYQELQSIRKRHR
Death-associated protein kinase 3 (Homo sapiens), sequence (O43293 whole entry, looked up): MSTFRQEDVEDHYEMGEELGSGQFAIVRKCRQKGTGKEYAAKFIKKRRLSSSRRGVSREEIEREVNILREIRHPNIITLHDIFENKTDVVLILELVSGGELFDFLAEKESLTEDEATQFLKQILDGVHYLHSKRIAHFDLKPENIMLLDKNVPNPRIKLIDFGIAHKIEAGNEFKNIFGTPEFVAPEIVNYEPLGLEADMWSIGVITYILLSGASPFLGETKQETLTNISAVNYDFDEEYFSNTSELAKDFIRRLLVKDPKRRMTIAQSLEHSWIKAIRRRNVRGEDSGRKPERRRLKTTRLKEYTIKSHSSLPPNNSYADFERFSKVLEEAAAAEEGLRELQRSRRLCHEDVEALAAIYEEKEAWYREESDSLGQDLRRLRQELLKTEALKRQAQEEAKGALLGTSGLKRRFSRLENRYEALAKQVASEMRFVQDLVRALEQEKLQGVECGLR
BMP-2-inducible protein kinase (Homo sapiens), sequence (Q9NSY1 whole entry, looked up): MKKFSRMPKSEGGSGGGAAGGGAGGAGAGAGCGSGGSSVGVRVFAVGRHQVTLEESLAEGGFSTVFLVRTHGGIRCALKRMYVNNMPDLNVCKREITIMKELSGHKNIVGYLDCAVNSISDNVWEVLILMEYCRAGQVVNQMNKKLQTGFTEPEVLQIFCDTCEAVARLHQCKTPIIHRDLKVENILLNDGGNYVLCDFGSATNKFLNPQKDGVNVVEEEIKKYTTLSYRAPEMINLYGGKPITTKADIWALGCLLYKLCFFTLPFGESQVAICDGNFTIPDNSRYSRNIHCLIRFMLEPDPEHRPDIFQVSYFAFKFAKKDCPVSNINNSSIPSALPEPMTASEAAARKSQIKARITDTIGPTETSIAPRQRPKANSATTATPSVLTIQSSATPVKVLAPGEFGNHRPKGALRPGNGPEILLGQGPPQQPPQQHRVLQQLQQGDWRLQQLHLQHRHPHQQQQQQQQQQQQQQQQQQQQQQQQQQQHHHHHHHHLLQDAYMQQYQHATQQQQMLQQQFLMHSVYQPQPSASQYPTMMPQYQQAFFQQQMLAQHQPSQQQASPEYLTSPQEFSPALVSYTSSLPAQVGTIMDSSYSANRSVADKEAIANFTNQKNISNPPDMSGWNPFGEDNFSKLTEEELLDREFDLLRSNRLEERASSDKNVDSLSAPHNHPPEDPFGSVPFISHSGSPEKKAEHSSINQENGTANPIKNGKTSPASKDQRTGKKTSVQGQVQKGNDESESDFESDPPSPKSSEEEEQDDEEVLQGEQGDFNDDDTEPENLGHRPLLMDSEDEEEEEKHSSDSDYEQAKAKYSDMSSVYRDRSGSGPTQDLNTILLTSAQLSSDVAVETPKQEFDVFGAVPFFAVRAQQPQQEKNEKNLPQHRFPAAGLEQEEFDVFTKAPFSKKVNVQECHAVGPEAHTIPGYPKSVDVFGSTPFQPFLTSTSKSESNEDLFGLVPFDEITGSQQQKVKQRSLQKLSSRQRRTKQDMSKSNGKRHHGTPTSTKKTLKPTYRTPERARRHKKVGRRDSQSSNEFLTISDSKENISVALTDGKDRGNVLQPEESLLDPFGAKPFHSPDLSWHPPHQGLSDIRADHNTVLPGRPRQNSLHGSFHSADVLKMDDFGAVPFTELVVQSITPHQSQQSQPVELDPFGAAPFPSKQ
Serine/threonine-protein kinase pim-2, sequence (Q9P1W9 whole entry): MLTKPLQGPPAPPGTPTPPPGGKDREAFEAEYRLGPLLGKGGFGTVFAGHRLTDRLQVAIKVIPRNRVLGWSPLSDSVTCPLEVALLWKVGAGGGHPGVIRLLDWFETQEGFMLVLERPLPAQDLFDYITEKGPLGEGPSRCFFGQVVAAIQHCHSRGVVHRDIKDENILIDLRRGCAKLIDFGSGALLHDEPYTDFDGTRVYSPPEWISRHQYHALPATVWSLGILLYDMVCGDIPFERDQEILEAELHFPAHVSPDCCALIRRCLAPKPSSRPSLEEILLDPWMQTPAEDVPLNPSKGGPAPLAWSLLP
Serine/threonine-protein kinase pim-1, sequence (P11309 whole entry): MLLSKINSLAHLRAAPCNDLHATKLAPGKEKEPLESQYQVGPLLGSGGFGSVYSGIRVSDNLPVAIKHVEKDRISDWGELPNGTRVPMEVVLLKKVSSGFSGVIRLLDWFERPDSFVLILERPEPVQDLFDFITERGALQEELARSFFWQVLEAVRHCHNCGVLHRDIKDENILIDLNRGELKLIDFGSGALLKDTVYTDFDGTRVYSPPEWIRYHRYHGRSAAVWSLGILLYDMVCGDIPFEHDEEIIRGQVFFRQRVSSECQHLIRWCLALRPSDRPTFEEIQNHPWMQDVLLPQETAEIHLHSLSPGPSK
Proto-oncogene tyrosine-protein kinase receptor Ret, sequence (P07949 whole entry): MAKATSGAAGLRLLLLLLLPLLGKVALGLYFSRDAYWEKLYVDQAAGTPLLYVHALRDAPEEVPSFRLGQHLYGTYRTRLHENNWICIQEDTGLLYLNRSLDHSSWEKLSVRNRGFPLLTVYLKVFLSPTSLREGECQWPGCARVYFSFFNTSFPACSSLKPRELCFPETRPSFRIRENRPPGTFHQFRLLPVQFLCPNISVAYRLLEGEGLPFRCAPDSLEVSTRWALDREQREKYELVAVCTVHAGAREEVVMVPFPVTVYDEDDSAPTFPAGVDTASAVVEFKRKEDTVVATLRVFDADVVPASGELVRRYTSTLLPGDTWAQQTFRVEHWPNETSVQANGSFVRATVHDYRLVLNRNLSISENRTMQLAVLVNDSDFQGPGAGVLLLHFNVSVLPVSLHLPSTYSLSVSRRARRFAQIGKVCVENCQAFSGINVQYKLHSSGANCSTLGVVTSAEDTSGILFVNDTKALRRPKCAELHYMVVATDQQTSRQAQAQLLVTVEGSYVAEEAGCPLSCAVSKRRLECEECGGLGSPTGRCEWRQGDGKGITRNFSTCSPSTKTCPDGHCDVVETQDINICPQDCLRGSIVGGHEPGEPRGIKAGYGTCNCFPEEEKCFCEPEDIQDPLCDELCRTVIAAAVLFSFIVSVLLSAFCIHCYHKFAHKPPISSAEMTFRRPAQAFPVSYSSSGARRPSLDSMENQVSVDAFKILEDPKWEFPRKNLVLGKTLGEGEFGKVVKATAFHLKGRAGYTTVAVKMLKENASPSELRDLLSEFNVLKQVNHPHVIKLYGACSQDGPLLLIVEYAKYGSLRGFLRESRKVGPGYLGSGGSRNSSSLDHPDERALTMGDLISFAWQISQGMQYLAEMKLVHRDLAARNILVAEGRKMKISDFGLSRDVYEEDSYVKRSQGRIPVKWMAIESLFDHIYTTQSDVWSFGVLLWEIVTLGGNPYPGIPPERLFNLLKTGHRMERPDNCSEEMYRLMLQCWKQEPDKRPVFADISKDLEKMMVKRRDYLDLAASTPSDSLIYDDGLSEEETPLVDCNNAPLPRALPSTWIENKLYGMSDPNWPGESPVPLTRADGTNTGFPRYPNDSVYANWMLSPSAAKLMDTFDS

Row | SMILES | ΔTm [1] [°C] | ΔTm [2] [°C] | ΔTm [3] [°C] | ΔTm [4] [°C] | ΔTm [5] [°C] | ΔTm [6] [°C] | ΔTm [7] [°C] | pIC50 [8] | pIC50 [9] | pIC50 [10] | pIC50 [11]
1 | Cn1c2c(c3ccc(Cl)c(Cl)c31)C(C#N)C(C)(C)NC2=O (stereo not given) | 2.8 | 4.9 | 2.8 | -0.3 | 2 | 2.8 | 3.4 | – | – | – | –
2 | CCN1CCC2(CC1)NC(=O)c1c(c3ccc(Cl)c(Cl)c3n1C)C2C#N (racemic) | -0.5 | 0.4 | 0.9 | 0.7 | 0 | 3.1 | 4.6 | – | – | – | –
3 | N#CC1c2c([nH]c3c(Cl)c(Cl)ccc23)C(=O)NC12CCCCC2 (racemic) | 1.1 | 0.3 | 2.8 | -0.4 | 1.2 | 1 | 3.4 | – | – | – | –
4 | Cn1c2c(Cl)c(Cl)ccc2c2cc[nH]c(=O)c21 | 8.2 | 1.6 | 3.3 | 0.1 | 6.4 | 0.3 | 3.4 | – | – | – | –
5 | Cn1c2c(c3ccc(Cl)c(Cl)c31)C(C#N)C1(CCNCC1)NC2=O (racemic) | 1 | 1.4 | 1.4 | 4 | 3.5 | 5.8 | 10.6 | 5.11 | 7.22 | 6.62 | 7.05
6 | CCC1(CC)NC(=O)c2c(c3ccc(Cl)c(Cl)c3n2C)C1C#N (stereo not given) | 1.2 | 0.9 | 1.2 | 0 | 0.4 | 0.8 | 2.4 | – | – | – | –
7 | Cn1c2c(c3ccc(Cl)c(Cl)c31)C(C#N)C1(CCN(C(=O)OC(C)(C)C)CC1)NC2=O (racemic) | 0 | 0.5 | -0.2 | 0.4 | 0 | 0.3 | -0.2 | – | – | – | –
8 | CC(=O)NCC1c2c(n(C)c3c(Cl)c(Cl)ccc23)C(=O)NC1(C)C (racemic) | 0.4 | 0.7 | 0.5 | 0.4 | 0.6 | 0.7 | 0.8 | – | – | – | –
